Test results as given in PubChem BioAssay AID492951 (Molecular Libraries Program, Specialized Chemistry Center, …, 2010).
The source made the active and inactive calls.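 Rule for the calls: active = inhibition above 10%; inactive = the rest.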

Molecular target: Hexokinase-4 (Homo sapiens) (UniProt P35557)
Test: human glucokinase inhibition, counter-screen for TbHK1 inhibitor project, biochemical, recombinant hGlck (AID 492951)
Conditions: G6PDH-coupled NADH absorbance 340 nm, at 10 µM; hits give high values
Method in brief: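 Test system: purified recombinant human glucokinase (HK4) with G6PDH coupling enzyme / Reagent: 20 mM glucose as reaction starter, plus 1 mM ATP / Timing: 10 min room-temperature compound-enzyme preincubation before glucose addition / Measured by: A340 of NADH / Repeats: three replicates per compound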

Chain of Hexokinase-4 (Homo sapiens) (P35557 whole entry, looked up): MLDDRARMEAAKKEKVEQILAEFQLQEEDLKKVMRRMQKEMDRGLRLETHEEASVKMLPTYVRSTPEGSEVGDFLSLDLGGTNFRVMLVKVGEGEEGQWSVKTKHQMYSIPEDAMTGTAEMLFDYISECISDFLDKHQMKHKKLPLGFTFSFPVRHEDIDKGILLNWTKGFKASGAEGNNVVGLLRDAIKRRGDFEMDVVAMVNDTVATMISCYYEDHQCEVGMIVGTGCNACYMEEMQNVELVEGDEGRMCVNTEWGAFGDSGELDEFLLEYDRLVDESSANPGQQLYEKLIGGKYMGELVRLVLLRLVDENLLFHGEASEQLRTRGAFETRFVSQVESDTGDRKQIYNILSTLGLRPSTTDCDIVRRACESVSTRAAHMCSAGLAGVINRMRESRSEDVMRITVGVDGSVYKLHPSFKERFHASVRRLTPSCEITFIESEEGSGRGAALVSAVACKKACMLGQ

SMILES | inhibition | outcome
O=c1c(Br)csn1-c1ccc(Br)cc1 | 32.2% (active) | 
COc1cccc(C(=O)Nc2cc(Cl)ccc2C(=O)O)c1 |  | inactive
CCCCCC(=O)Nc1cc(Cl)ccc1C(=O)O |  | inactive
CC1(c2ccc(C(=O)Nc3cc(Cl)ccc3C(=O)O)cc2)CC1 |  | inactive
CCOC(=O)Cn1sc2ccccc2c1=O |  | inactive
COc1ccc(C(=O)Nc2cc(Cl)ccc2[N+](=O)[O-])cc1 |  | inactive
O=c1c2ccccc2on1-c1ccccc1 |  | inactive
O=c1c2ccccc2sn1-c1ccccc1F | 28.9% (active) | 
COc1ccc(C(=O)Nc2ccccc2C(=O)O)cc1Cl | 11.9% (active) | 
COc1ccc(C(=O)Nc2cc(F)ccc2C(=O)O)cc1 |  | inactive
COc1ccccc1-n1sc2ccccc2c1=O | 55% (active) | 
O=c1cc(-c2ccccc2)sn1-c1ccccc1 |  | inactive
CC(=O)Nc1cc(Cl)ccc1C(=O)O |  | inactive
O=c1c2cc(F)ccc2sn1-c1ccc(Cl)cc1 | 40% (active) | 
N#Cc1ccc(Oc2ccc3c(c2)B(O)OC3)cc1 |  | inactive
O=C(Nc1cc(Cl)ccc1C(=O)O)c1ccc(OC(F)(F)F)cc1 | 13.1% (active) | 
O=C(Nc1cc(Cl)ccc1C(=O)O)c1ccc2c(c1)CCC2 | 12.2% (active) | 
O=C(Cn1sc2ccccc2c1=O)Nc1cccc(I)c1 |  | inactive
COc1ccc(C(=O)Nc2cc(F)cc(F)c2O)cc1 |  | inactive

SMILES | inhibition | outcome
O=C(c1ccccc1)n1sc2ccccc2c1=O |  | inactive
COC(=O)c1ccc(Cl)cc1NC(=O)c1ccc(OC)cc1 | 18.2% (active) | 
COc1ccc(C(=O)Nc2cccc(Cl)c2)cc1 |  | inactive
O=C(Nc1cc(Cl)ccc1C(=O)O)c1cocn1 |  | inactive
O=c1c2ccc(F)cc2sn1Cc1ccccc1 | 56.1% (active) | 
COc1ccc2c(c1)CN(c1cc(Cl)ccc1C(=O)O)C2=O |  | inactive
N#Cc1ccc2sn(-c3ccccc3)c(=O)c2c1 | 4.3% (inactive) | 
Cn1sc(=O)c2ccccc21 | 56.2% (active) | 
O=C(Nc1cc(Cl)ccc1C(=O)O)c1ccc(I)cc1 | 22.9% (active) | 
O=C(Cn1sc2ccccc2c1=O)Nc1ccc(C(F)(F)F)cc1 | 23.8% (active) | 
COc1ccc(C(=O)Nc2cc(C)ccc2C(=O)O)cc1 |  | inactive
O=C(Nc1cc(Cl)ccc1C(=O)O)c1ccsc1 |  | inactive
N#Cc1ccccc1NC(=O)Cn1sc2ccccc2c1=O | 10.9% (active) | 
COc1ccc(NC(=O)Cn2sc3ccccc3c2=O)cc1 |  | inactive
COc1ccc(C(=O)Nc2cc(Cl)c(Br)cc2C(=O)O)cc1 | 22.3% (active) | 
COc1ccc(NC(=O)Nc2ccccc2C(=O)O)cc1 | 5.1% (inactive) | 
O=c1c(O)c(-c2ccc(O)c(O)c2)oc2cc(O)cc(O)c12 | 68.9% (active) | 
COc1ccc(N2C(=O)c3ccc(Cl)cc3C2=O)cc1 |  | inactive
O=C(NCc1ccccc1)n1sc2ccccc2c1=O | 38.3% (active) | 
